Laboratory results: ChEMBL document CHEMBL1806428, “Design and synthesis of spiro derivatives of parthenin as novel anti-cancer agents” (Eur J Med Chem, 2011)
“And” between values parts separate entries of the source, which are not always exact repeats. Identical values can stand only once.

Tests used:
PC-3 = test: Cytotoxicity against human PC3 cells assessed as cell growth after 48 hrs by sulforhodamine B assay; assay type: functional, cell-based
How it was run: (§1)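 Log-phase cells seeded at 10^4/well and allowed to attach for 24 h at 37 °C, 5% CO2. Exposed for 48 h to 0.1–100 (1:10 serial dilutions), four replicate wells per condition. Fixed with cold 50% TCA for 1 h at 4 °C, stained with sulforhodamine B, dye dissolved in Tris, OD read at 540 nm. Blank-subtracted growth expressed relative to untreated cells (100%); IC50 reported.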

SW-620 = test: Cytotoxicity against human SW620 cells assessed as cell growth after 48 hrs by sulforhodamine B assay; assay type: functional, cell-based; how it was run: as §1
DU-145 = test: Cytotoxicity against human DU145 cells assessed as cell growth after 48 hrs by sulforhodamine B assay; assay type: functional, cell-based; how it was run: as §1
[1] = Partition coefficient, log P of the compound; assay type: physicochemical; settings: octanol/water

| logP [1] | Compound | IC50 (PC-3; Homo sapiens, PC-3, 48 h) [µM] | IC50 (PC-3; pc-3) | IC50 (SW-620; Homo sapiens, SW-620, 48 h) [µM] | IC50 (SW-620; sw-620) [µM] | IC50 (DU-145; Homo sapiens, DU-145, 48 h) [µM] | IC50 (DU-145; du-145) [µM] |
| --- | --- | --- | --- | --- | --- | --- | --- |
| – | C[C@H]1CC[C@@H]2[C@@H](OC(=O)[C@]23CC(c2cccc(Cl)c2)N(c2ccccc2)O3)[C@]2(C)C(=O)C=C[C@@]12O (some centres undefined) | 8.2 | 12 µM | 6.1 | 10.5 | 7.4 | 6 |
| 2.09 | C[C@H]1CC[C@@H]2[C@@H](OC(=O)[C@]23CC(c2ccccc2Cl)=NO3)[C@]2(C)C(=O)C=C[C@@]12O | 12 | – | 9 | – | 19 | – |
| 1.06 | COc1ccc(C2=NO[C@]3(C2)C(=O)O[C@@H]2[C@H]3CC[C@H](C)[C@]3(O)C=CC(=O)[C@@]23C)cc1OC | 25 | – | 86 | – | 84 | – |
| 3.87 | C[C@H]1CC[C@@H]2[C@@H](OC(=O)[C@]23CC(c2ccccc2Cl)N(c2ccccc2)O3)[C@]2(C)C(=O)C=C[C@@]12O (mixture of isomers) | – | – | – | – | – | – |
| – | C[C@H]1CC[C@@H]2[C@@H](OC(=O)[C@]23CC(c2ccccc2F)N(c2ccccc2)O3)[C@]2(C)C(=O)C=C[C@@]12O (some centres undefined) | 2.7 | 2.5 µM | 9 | 10.2 | 4.1 | 6 |
| – | C[C@H]1CC[C@@H]2[C@@H](OC(=O)[C@]23CC(c2ccc(C#N)cc2)N(c2ccccc2)O3)[C@]2(C)C(=O)C=C[C@@]12O (some centres undefined) | 4.8 | 9.1 µM | 4.8 | 5 | 5 | 7 |
| 4 | C[C@H]1CC[C@@H]2[C@@H](OC(=O)[C@]23CC(c2ccc(Br)cc2)N(c2ccccc2)O3)[C@]2(C)C(=O)C=C[C@@]12O (mixture of isomers) | – | – | – | – | – | – |
| – | C[C@H]1CC[C@@H]2[C@@H](OC(=O)[C@]23CC(c2c(Cl)cccc2Cl)N(c2ccccc2)O3)[C@]2(C)C(=O)C=C[C@@]12O (some centres undefined) | 2.4 | 4.2 µM | 3 | 5 | 9 | 6.3 |
| 3.64 | Cc1ccc(C2C[C@@]3(ON2c2ccccc2)C(=O)O[C@@H]2[C@H]3CC[C@H](C)[C@]3(O)C=CC(=O)[C@@]23C)cc1 (mixture of isomers) | – | – | – | – | – | – |
| 3.25 | COc1ccc(C2C[C@@]3(ON2c2ccccc2)C(=O)O[C@@H]2[C@H]3CC[C@H](C)[C@]3(O)C=CC(=O)[C@@]23C)cc1 (mixture of isomers) | – | – | – | – | – | – |
| 3.64 | Cc1ccccc1C1C[C@@]2(ON1c1ccccc1)C(=O)O[C@@H]1[C@H]2CC[C@H](C)[C@]2(O)C=CC(=O)[C@@]12C (mixture of isomers) | – | – | – | – | – | – |
| – | C[C@H]1CC[C@@H]2[C@@H](OC(=O)[C@]23CC(c2ccc(Br)cc2)N(c2ccccc2)O3)[C@]2(C)C(=O)C=C[C@@]12O (some centres undefined) | – | 5.8 µM and 2.3 µM | 6.7 | 8.1 | 5.3 | 4.2 |
| – | COc1ccc(C2C[C@@]3(ON2c2ccccc2)C(=O)O[C@@H]2[C@H]3CC[C@H](C)[C@]3(O)C=CC(=O)[C@@]23C)cc1 (some centres undefined) | 5.7 | 6 µM | 7.3 | 4.2 | 6.4 | 7.1 |
| 3.19 | C[C@H]1CC[C@@H]2[C@@H](OC(=O)[C@]23CC(c2ccccc2)N(c2ccccc2)O3)[C@]2(C)C(=O)C=C[C@@]12O (mixture of isomers) | – | – | – | – | – | – |
| – | C[C@H]1CC[C@@H]2[C@@H](OC(=O)[C@]23CC(c2cccc(F)c2)N(c2ccccc2)O3)[C@]2(C)C(=O)C=C[C@@]12O (some centres undefined) | 4.8 | 9 µM | 4.8 | 5.1 | 5 | 8.1 |
| 3.87 | C[C@H]1CC[C@@H]2[C@@H](OC(=O)[C@]23CC(c2ccc(Cl)cc2)N(c2ccccc2)O3)[C@]2(C)C(=O)C=C[C@@]12O (mixture of isomers) | – | – | – | – | – | – |
| – | C[C@H]1CC[C@@H]2[C@@H](OC(=O)[C@]23CC(c2c(F)c(F)c(F)c(F)c2F)N(c2ccccc2)O3)[C@]2(C)C(=O)C=C[C@@]12O (some centres undefined) | 5.6 | 5 µM | 3 | 5.5 | 9.3 | 6.1 |
| 3.15 | C[C@H]1CC[C@@H]2[C@@H](OC(=O)[C@]23CC(c2ccc([N+](=O)[O-])cc2)N(c2ccccc2)O3)[C@]2(C)C(=O)C=C[C@@]12O (mixture of isomers) | – | – | – | – | – | – |
| – | COc1ccc(C2C[C@@]3(ON2c2ccccc2)C(=O)O[C@@H]2[C@H]3CC[C@H](C)[C@]3(O)C=CC(=O)[C@@]23C)cc1Br (some centres undefined) | 5.7 | 8.1 µM | 6.8 | 9 | 6.3 | 5.4 |

| logP [1] | Compound | IC50 (PC-3; Homo sapiens, PC-3, 48 h) [µM] | IC50 (PC-3; pc-3) | IC50 (SW-620; Homo sapiens, SW-620, 48 h) [µM] | IC50 (SW-620; sw-620) [µM] | IC50 (DU-145; Homo sapiens, DU-145, 48 h) [µM] | IC50 (DU-145; du-145) [µM] |
| --- | --- | --- | --- | --- | --- | --- | --- |
| – | C[C@H]1CC[C@@H]2[C@@H](OC(=O)[C@]23CC(c2ccccc2)N(c2ccccc2)O3)[C@]2(C)C(=O)C=C[C@@]12O (some centres undefined) | 5.7 | 9 µM | 5.3 | 6 | 5.6 | 6.5 |
| – | Cc1ccc(C2C[C@@]3(ON2c2ccccc2)C(=O)O[C@@H]2[C@H]3CC[C@H](C)[C@]3(O)C=CC(=O)[C@@]23C)cc1 (some centres undefined) | 8.5 | 9.1 µM | 8.7 | 9 | 8.1 | 6.3 |
| – | C[C@H]1CC[C@@H]2[C@@H](OC(=O)[C@]23CC(c2ccc(F)cc2)N(c2ccccc2)O3)[C@]2(C)C(=O)C=C[C@@]12O (some centres undefined) | – | 5.7 µM and 12 µM | 7.3 | 6 | 6.4 | 5 |
| 3.35 | C[C@H]1CC[C@@H]2[C@@H](OC(=O)[C@]23CC(c2ccc(F)cc2)N(c2ccccc2)O3)[C@]2(C)C(=O)C=C[C@@]12O (mixture of isomers) | – | – | – | – | – | – |
| 2.94 | C[C@H]1CC[C@@H]2[C@@H](OC(=O)[C@]23CC(c2ccc(C#N)cc2)N(c2ccccc2)O3)[C@]2(C)C(=O)C=C[C@@]12O (mixture of isomers) | – | – | – | – | – | – |
| – | COc1cccc(C2C[C@@]3(ON2c2ccccc2)C(=O)O[C@@H]2[C@H]3CC[C@H](C)[C@]3(O)C=CC(=O)[C@@]23C)c1 (some centres undefined) | 12 | 9 µM | 7.5 | 6.6 | 10 | 11 |
| 3.98 | COc1ccc(C2C[C@@]3(ON2c2ccccc2)C(=O)O[C@@H]2[C@H]3CC[C@H](C)[C@]3(O)C=CC(=O)[C@@]23C)cc1Br (mixture of isomers) | – | – | – | – | – | – |
| – | C[C@H]1CC[C@@H]2[C@@H](OC(=O)[C@]23CC(c2ccc([N+](=O)[O-])cc2)N(c2ccccc2)O3)[C@]2(C)C(=O)C=C[C@@]12O (some centres undefined) | 8.4 | 9.3 µM | 5.7 | 5.1 | 5.6 | 6 |
| 3.42 | C[C@H]1CC[C@@H]2[C@@H](OC(=O)[C@]23CC(c2c(F)cccc2F)N(c2ccccc2)O3)[C@]2(C)C(=O)C=C[C@@]12O (mixture of isomers) | – | – | – | – | – | – |
| – | Cc1ccccc1C1C[C@@]2(ON1c1ccccc1)C(=O)O[C@@H]1[C@H]2CC[C@H](C)[C@]2(O)C=CC(=O)[C@@]12C (some centres undefined) | 15 | – | 12 | 9 | 4.5 | 5.1 |
| 4.45 | C[C@H]1CC[C@@H]2[C@@H](OC(=O)[C@]23CC(c2c(Cl)cccc2Cl)N(c2ccccc2)O3)[C@]2(C)C(=O)C=C[C@@]12O (mixture of isomers) | – | – | – | – | – | – |
| 3.35 | C[C@H]1CC[C@@H]2[C@@H](OC(=O)[C@]23CC(c2ccccc2F)N(c2ccccc2)O3)[C@]2(C)C(=O)C=C[C@@]12O (mixture of isomers) | – | – | – | – | – | – |
| 3.35 | C[C@H]1CC[C@@H]2[C@@H](OC(=O)[C@]23CC(c2cccc(F)c2)N(c2ccccc2)O3)[C@]2(C)C(=O)C=C[C@@]12O (mixture of isomers) | – | – | – | – | – | – |
| – | C[C@H]1CC[C@@H]2[C@@H](OC(=O)[C@]23CC(c2ccc(Cl)cc2)N(c2ccccc2)O3)[C@]2(C)C(=O)C=C[C@@]12O (some centres undefined) | 7.8 | 12 µM | 7.5 | 5.1 | 7 | 6 |
| – | C[C@H]1CC[C@@H]2[C@@H](OC(=O)[C@]23CC(c2c(F)cccc2F)N(c2ccccc2)O3)[C@]2(C)C(=O)C=C[C@@]12O (some centres undefined) | 2.5 | 2.3 µM | 5 | 7.2 | 12 | 9 |
| 3.87 | C[C@H]1CC[C@@H]2[C@@H](OC(=O)[C@]23CC(c2cccc(Cl)c2)N(c2ccccc2)O3)[C@]2(C)C(=O)C=C[C@@]12O (mixture of isomers) | – | – | – | – | – | – |
| – | C[C@H]1CC[C@@H]2[C@@H](OC(=O)[C@]23CC(c2ccccc2Cl)N(c2ccccc2)O3)[C@]2(C)C(=O)C=C[C@@]12O (some centres undefined) | 3.5 | 6.3 µM | 5.5 | 9.2 | 6 | 4.1 |
| 3.25 | COc1cccc(C2C[C@@]3(ON2c2ccccc2)C(=O)O[C@@H]2[C@H]3CC[C@H](C)[C@]3(O)C=CC(=O)[C@@]23C)c1 (mixture of isomers) | – | – | – | – | – | – |
| 3.72 | C[C@H]1CC[C@@H]2[C@@H](OC(=O)[C@]23CC(c2c(F)c(F)c(F)c(F)c2F)N(c2ccccc2)O3)[C@]2(C)C(=O)C=C[C@@]12O (mixture of isomers) | – | – | – | – | – | – |

| Compound | logP [1] | IC50 (PC-3; Homo sapiens, PC-3, 48 h) [µM] | IC50 (PC-3; pc-3) | IC50 (SW-620; Homo sapiens, SW-620, 48 h) [µM] | IC50 (SW-620; sw-620) [µM] | IC50 (DU-145; Homo sapiens, DU-145, 48 h) [µM] | IC50 (DU-145; du-145) [µM] |
| --- | --- | --- | --- | --- | --- | --- | --- |
| C[C@H]1CC[C@@H]2[C@@H](OC(=O)[C@]23CN3c2ccccc2)[C@]2(C)C(=O)C=C[C@@]12O | 1.38 | 10.6 | – | 87.7 | – | 31.4 | – |
| COc1ccccc1N1C[C@]12C(=O)O[C@@H]1[C@H]2CC[C@H](C)[C@]2(O)C=CC(=O)[C@@]12C | 1.41 | 52 | – | 47.3 | – | 27 | – |
